# Only some compounds are listed: those with a hit (about 9.8% of all), similar ones and a draw of the others.
# Lmaj promast: Leishmania major promastigote growth inhibition; 9% of 200,000 active; inhibition, % at 10 µM; Leishmania major promastigotes, resazurin fluorescence viability; in the data active = inhibition above about 50%;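 note: promastigotes grown with compound for 44 hours at 28 °C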
# WT yeast gro inh: growth inhibition of WT yeast, mitochondrial fusion screen | mitochondrial fusion phenotypic screen, WT strain | inhibition, % at 10 µM | 2.1% of 190,000 active | AID 1362; in the data active = inhibition above about 58%; tested in S. cerevisiae
# PMI act satM6P: activators of human phosphomannose isomerase at near-saturating mannose 6-phosphate. P34949. coupled PMI enzyme assay, resazurin fluorescence, 20 min; active compounds read high; 1 = untreated enzyme, 0 = substrate-free blank. activation factor at 20 µM. 0.34% of 190,000 active;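 active = activation factor of 2 or more at 20 µM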
# Target sequence (P34949 whole entry, looked up): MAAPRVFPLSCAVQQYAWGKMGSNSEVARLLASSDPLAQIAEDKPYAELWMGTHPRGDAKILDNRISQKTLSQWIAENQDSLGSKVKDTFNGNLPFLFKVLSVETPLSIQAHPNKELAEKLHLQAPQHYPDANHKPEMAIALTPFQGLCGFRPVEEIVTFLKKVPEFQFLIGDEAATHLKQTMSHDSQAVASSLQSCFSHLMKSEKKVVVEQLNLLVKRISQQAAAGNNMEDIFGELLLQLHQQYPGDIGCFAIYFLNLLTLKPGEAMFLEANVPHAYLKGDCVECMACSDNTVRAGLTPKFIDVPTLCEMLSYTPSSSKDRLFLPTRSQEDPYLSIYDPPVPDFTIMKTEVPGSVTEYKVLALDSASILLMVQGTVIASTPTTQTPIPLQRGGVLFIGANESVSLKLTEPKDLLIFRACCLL
#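 Test system: Human PMI in coupled enzyme assay | Input: 15 ng/mL PMI | Medium: HEPES-buffered pH 7.4 with magnesium and detergent | Compound: One concentration, 20 µM, in 1% DMSO | Incubation: Enzyme reaction with compound 20 min at room temperature | Detection: Diaphorase-driven resazurin-to-resorufin fluorescence, excitation 544, emission 590 nm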
# PMI activator: increases human mannose-6-phosphate isomerase activity | P34949 | purified human PMI, coupled resazurin fluorescence, 20 min; active compounds read high; 1 = vehicle control, 0 substrate-free wells | activation factor at 20 µM | 0.005% of 190,000 active | AID 1214;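 active = activation factor of 2 or more at 20 µM, relative to plate controls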
# Rad51 HR inh: Rad51 (human) homologous recombination inhibition. 0.085% of 200,000 active. AID 1385. inhibition, % at 10 µM. hRad51 DNA strand exchange, fluorescence dequenching. Q06609;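 active = inhibition above 40% at the single screening dose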;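 note: 0% = DMSO control wells and 100% = blanks with heterologous ssDNA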
#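 System: hRad51 filaments on single-stranded DNA; reagent: Fluorescein- and BHQ1-tagged 47-mer duplex; compound dosing: one concentration, 10 µM final; timing: filaments 15 min 37 °C, then compound 30 min; measured by: fluorescein emission 520 nm, excitation 485 nm; benchmarks: per-plate controls and blanks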
# Calpain2 inh: calpain II (pig) inhibition. 0.37% of 220,000 active. AID 1236. inhibition, % at 16 µM. purified calpain II, fluorogenic peptide substrate, 30 min;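 active = inhibition above about 50%, limit read from the data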
# The depositor's hits bear a star; · = no result shown.
SMILES,Lmaj promast,WT yeast gro inh,PMI act satM6P,PMI activator,Rad51 HR inh,Calpain2 inh
O=C(c1cnc2sccn2c1=O)N(Cc1ccccc1)c1ccccn1,-6.6,1.2,0.9,0.9,-1.8,85.2*
O=C(C1CC(c2ccc(F)cc2)=NO1)N1CCN(Cc2ccccc2)CC1 (stereo not drawn),88.6*,13.9,1.1,1.1,3.9,6.8
COc1cccc(-c2nc(=S)c3c(o2)CCCC3)c1,-3.3,68.2*,1.1,1,11.5,1.2
O=C(CNC(=S)N(Cc1ccccc1)Cc1ccccc1F)NCc1ccc(Cl)cc1,7.5,81.2*,1,0.9,-2.1,33.4
Cc1ccc(S(=O)(=O)NCCNC(=O)c2ccccc2)cc1,-4.9,-0.4,0.9,0.9,-0.1,-13.1
Cn1c(=NC(=O)c2ccc(S(=O)(=O)N3CCCc4ccccc43)cc2)sc2cc(S(C)(=O)=O)ccc21,99.1*,-10.3,0.9,0.9,6.6,-71.0
O=C(Cn1cnc(Cl)c1Cl)c1ccc(F)cc1,-1.2,5.9,1,1,2.9,-16.3
O=C1CCCC2=C1C(c1ccc(Cl)cc1)C1C(=O)c3ccccc3C1=N2 (stereo not drawn),57.0*,3.3,1,1,6.8,-24.3
OCCN1CCN(Cc2nc(-c3cccc(Cl)c3)no2)CC1,8.7,4.3,1,0.9,3.8,9.0
CS(=O)(=O)NCCNC(=O)c1cc(OCC(F)(F)F)ccc1OCC(F)(F)F,-0.6,10.3,1.1,1.1,-10.2,19.7
CCc1cc(=O)oc2cc(OCC(=O)N3CCc4ccccc43)ccc12,·,·,1,1.1,·,·
COc1ccc2[nH]c3c(=O)n(CCCCC(=O)NCCC(C)C)c(=S)[nH]c3c2c1,5.5,1.2,1.1,1.2,2.2,-5.3
CCOC(=O)Cc1nnc(NC(=O)CSc2ncc(-c3ccccc3)nn2)s1,0.9,-1.9,1.1,1,15.2,12.4
Cc1cc(C)c(S(=O)(=O)c2ccccc2C)c(Cl)n1,100.5*,18.3,1,0.9,8.8,10.6
COc1ccc2[nH]c(=O)c(CN(Cc3ccco3)C(c3nnnn3Cc3ccccc3)C(C)C)cc2c1 (stereo not drawn),46.7,20.7,1,1,1.2,-145.6
CC1CCC(C(C)C)C(OC(=O)C[n+]2cc(-c3ccc(Cl)cc3)n3c2CCCCC3)C1 (stereo not drawn),100.5*,21.8,1,1.1,2.9,-2.6
CCc1nc(NC(=O)NS(=O)(=O)c2ccccc2C(=O)OC)nc(OC)n1,-6.1,5.0,1,1,·,-7.7
CCc1nnc(NC(=O)CSc2nc(-c3ccccc3)cc(-c3ccc(OC)cc3)c2C#N)s1,-6.9,-4.4,1.1,1,0.0,32.9
COCCN1CSC(=S)N(Cc2ccco2)C1,85.4*,6.1,0.6,0.6,2.0,-14.0
N#C/C(=C/c1cn(-c2ccccc2)nc1-c1cccc(OCc2ccc(F)cc2)c1)C(=O)NCCCn1ccnc1,100.4*,50.3,1,1.1,0.6,-46.3
C=CCN(C(=O)CSC1=NC(=O)CN1C(C)=O)c1nc(C)c(-c2ccccc2)s1,89.1*,6.8,1.1,1.1,-1.5,7.8
CCN(CC)S(=O)(=O)c1ccc(OC)c(NC(=S)Nc2cccc(C)c2C)c1,97.5*,-13.3,1.1,0.9,8.7,-6.0
Cc1ccc(NC(=O)c2ccc([N+](=O)[O-])o2)cc1S(=O)(=O)N1CCOCC1,99.3*,0.8,1,1.1,1.1,-12.6
CCC(C)NC(=O)Nc1ccc(F)c(Cl)c1 (stereo not drawn),95.8*,-11.3,1,1.1,-15.0,11.2
O=C(NCc1cccnc1)c1ccc([N+](=O)[O-])o1,93.5*,3.5,1,1,4.2,6.7
SMILES,Lmaj promast,WT yeast gro inh,PMI act satM6P,PMI activator,Rad51 HR inh,Calpain2 inh
COc1cc2cc(/C=C/C(=O)c3ccco3)c(Cl)nc2cc1OC,75.9*,-5.4,1.2,1,-2.2,-45.8
Cc1c(C(=O)C(=O)NCC2CCCO2)c2ccccc2n1C (stereo not drawn),-3.9,9.7,1.1,1.1,-1.2,40.3
CC1CC(C)CN(S(=O)(=O)c2ccc(C(C)(C)C)cc2)C1 (stereo not drawn),13.4,14.4,1,1,-0.3,28.9
COc1ccc(NC(=O)Cn2c(=O)n(-c3ccccc3)c(=O)c3oc4ccccc4c32)c(OC)c1,61.0*,-0.7,1.1,1.1,-4.6,13.0
CCN(CC)C1=CC(=[N+]2CCCC2)CC(C)(C)C1,99.7*,-11.3,1,0.9,·,-5.0
COc1cc(C(=S)N2CCOCC2)ccc1OC(=O)/C=C/c1ccco1,9.4,-4.8,1,1,20.7,-16.0
NC(=O)c1cc(C(=O)c2ccccc2Cl)c[nH]1,4.7,9.1,1,1,14.6,-14.9
Oc1c(N=NC(=S)Nc2ccccc2F)c2ccccc2n1Cc1ccccc1,95.6*,-5.3,1.1,1.1,7.2,-94.0
C/C(=N/Nc1ccc(F)cc1)c1ccc(Cl)s1,-6.6,-4.6,2.3*,1.4,-3.2,-19.2
O=S(=O)(c1ccccc1)N1CCN(CC2CC3C=CC2C3)CC1 (stereo not drawn),-2.8,0.4,1,0.9,-15.2,7.6
CCC(C)(C)n1nnnc1C(c1ccc2ncccc2c1)N1CCN(c2ccc(O)cc2)CC1 (stereo not drawn),·,·,·,·,18.8,-25.6
COc1cc(/C=N/NC(=O)CN2CCCCC2)ccc1OCc1ccc(Br)cc1,94.5*,-3.4,1.1,0.9,·,5.5
CCOC(=O)c1c(CC(C)C)csc1NC(=O)COC(=O)c1cc(OC)c(OC)cc1[N+](=O)[O-],-2.2,-19.5,1,0.9,0.1,-7.3
CCCOc1ccc(-c2nc[nH]c2[N+](=O)[O-])cc1,19.3,0.9,1.2,1.3,-14.9,9.1
CC(OC(=O)c1cn(-c2ccccc2)nc1-c1cccnc1)C(N)=O (stereo not drawn),-4.0,-1.9,1,1.1,·,3.9
Cc1ccc2nc(NNC(=O)c3ccc(S(=O)(=O)N4CCc5ccccc5C4)cc3)sc2c1,99.5*,-2.1,1.3,1.1,-3.3,-66.9
CC(C)CC(c1nnnn1CC1CCCO1)N1CCN(c2nc3ccccc3s2)CC1 (stereo not drawn),91.4*,28.8,0.9,1,7.3,8.0
Cc1ccc(-c2c[n+](CC(=O)c3ccc(Br)cc3)c3n2CCCCC3)cc1,100.5*,10.7,1,1,2.0,-25.6
COCCCn1c(SCCc2ccccc2)nc2cc(OC)c(OC)cc2c1=N,50.9*,37.0,0.9,0.9,-5.2,-148.4
CCCCNC(=O)CNC(=S)N(Cc1ccccc1)Cc1cccnc1,16.1,3.9,0.8,0.9,-5.5,8.2
Cc1cc(C)c2nc(NNC(=O)c3ccc(S(=O)(=O)N4CCCC(C)C4)cc3)sc2c1 (stereo not drawn),97.5*,4.1,1.1,1.1,·,-83.4
COc1ccc(NC(=O)CSc2nnc(C3CCCCC3)n2-c2ccccc2)cc1,69.7*,-1.7,0.9,0.9,-8.0,-7.1
CN(Cc1ccccc1)C(=O)CSc1nc2cc(C(=O)N3CCC(C(N)=O)CC3)ccc2c(=O)n1-c1ccccc1,·,·,·,·,28.7,-7.9
O=[N+]([O-])c1ccccc1CNc1ccc(F)c(Cl)c1,-1.9,25.8,1,0.9,-27.7,25.8
COCCNC(=O)C12CC3CC(CC(Cl)(C3)C1)C2,·,·,·,·,-1.5,-0.5
